Screening data (PubChem BioAssay)
MT1-MMP txn act = MT1-MMP promoter reporter activation – cell-based, luciferase luminescence, primary screen. HT1080 MT1-MMP promoter luciferase reporter, overnight; active compounds read high. activation factor at 10 µM. 0.16% of 86,000 active. AID 750, 2007;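 active = activation factor of at least 2 for MT1-MMP transcription at 10 µM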
MMP13 inh = human MMP13 inhibitors, primary screen, biochemical, FRET peptide cleavage; Collagenase 3 (Homo sapiens), P45452; MMP-13 fTHP FRET cleavage, Mca fluorescence; inhibition, % at 4 µM; 0.07% of 65,000 active; AID 570, 2006;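 active = inhibition above the mean of compound-free control plate wells plus 3 SD, cut at about 14% in these data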;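 also: 0% = DMSO wells and 100% = wells with reference MMP-13 inhibitor after basal subtraction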
RORA act = activators of orphan receptor RORA, primary screen, cell-based, luminescence | CHO-K1 Gal4-RORA LBD luciferase reporter; percent increase over mock-subtracted basal signal | Nuclear receptor ROR-alpha (Homo sapiens), P35398 | 1.5% of 65,000 active | activation, % at 10 µM;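 active = activation above the mean of all tested compounds plus 3 SD, cut at about 49% in these data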;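 also: 0% = DMSO-treated RORA cells and 100% = added signal equal to DMSO minus mock-transfected cells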
WNV protease inh = inhibitors of WNV NS2B-NS3 protease, primary screen, biochemical, fluorogenic substrate; fluorogenic substrate Ex360/Em465; active compounds read low; AID 577, 2007; z-score (no concentration beside the values); Genome polyprotein (West Nile virus), P06935; 0.18% of 65,000 active; in the data active = z-score below about -3
Target sequence (P06935 1371-1501 limits assumed): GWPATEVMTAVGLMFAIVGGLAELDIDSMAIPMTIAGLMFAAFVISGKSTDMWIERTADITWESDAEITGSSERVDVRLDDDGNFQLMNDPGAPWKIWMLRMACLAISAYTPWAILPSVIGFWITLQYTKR
Target sequence (P06935 1502-1679 limits assumed): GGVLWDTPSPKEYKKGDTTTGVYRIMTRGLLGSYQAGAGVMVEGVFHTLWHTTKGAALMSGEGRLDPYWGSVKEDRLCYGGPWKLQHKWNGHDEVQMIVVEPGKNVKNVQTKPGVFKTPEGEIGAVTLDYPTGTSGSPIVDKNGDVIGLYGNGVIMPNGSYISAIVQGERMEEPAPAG
SF-1 act = activators of human SF-1, primary screen, cell-based, CHO-K1, Gal4-SF-1 LBD, luciferase luminescence. Steroidogenic factor 1 (Homo sapiens), Q13285. CHO-K1 Gal4-SF-1 LBD luciferase reporter; % increase over DMSO SF-1-specific signal. activation, % at 10 µM. 1.9% of 65,000 active;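 active = activation above the mean activation of all tested compounds plus 3 SD, cut at about 50% in these data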
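Assay system – CHO-K1 cells with Gal4–hSF-1 LBD chimera plus Gal4-driven luciferase · Quantity – 4,000 cells per well · Times – compound added 1 h post-seeding, 20 h exposure at 37 °C, 5% CO2 · Measured by – luciferase light emission · Benchmarks – DMSO and mock-transfected background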
The depositor's hits bear a star; . = no result shown. Shown are actives, neighbours in structure and some others; about 2.3% of the full set was active somewhere.

SMILES	MT1-MMP txn act	MMP13 inh	RORA act	WNV protease inh	SF-1 act
COc1ccccc1-n1cnc2cc(NCc3cccs3)ccc21	0.7	.	.	.	.
O=S(=O)(Cc1nc2ccccc2s1)c1ccccc1	1.6	3	50*	-0.79	110*
CCOc1ccc2nc(N3CCC(C(=O)N4CCN(C5CCCCC5)CC4)CC3)sc2c1	.	-4	27	-0.05	24
c1ccn2c(SCc3ccc4c(c3)OCO4)nnc2c1	1.3	-2	23	1.3	40
CCOC(=O)c1cccc(NC(=O)c2cc3sccc3n2C)c1	1.5	1	36	-0.19	55*
CCn1cnc2cc(NS(=O)(=O)c3ccc(C)cc3)ccc21	1.2	.	.	.	.
O=C(NCc1ccccc1)c1c[nH]c2cc3c(cc2c1=O)OCCO3	2.2*	.	.	.	.
CC(=O)Oc1ccc(-c2nc(-c3cccnc3)no2)cc1	0.5	0	53*	-0.59	28
Cc1nc2nc(-c3ccccc3)nn2c(C)c1Cl	2.2*	2	77*	-1.4	103*
COC(=O)[C@@H]1C[C@H]2CC[C@H](O)C[C@H]2N1Cc1c(F)cccc1Cl	1.1	.	.	.	.
O=C(COC(=O)Cn1cnc2ccccc21)NCCC1=CCCCC1	1.1	-1	-14	0.49	4
c1ccc(-n2ncc3c(NC4CCCCCC4)ncnc32)cc1	1.4	-2	77*	0.54	91*
Clc1ccc(Cn2ncc3c(NCc4ccco4)ncnc32)c(Cl)c1	1.1	8	46	1.8	62*
COc1cccc(C2=NOC(C(=O)N3CCOCC3)C2)c1 (stereo unspecified)	1.7	1	20	0.13	57*
CC(=O)N1CC=CC1(CC(C)C)C(=O)O (stereo unspecified)	0.9	.	.	.	.
CCC(c1nnc(SCc2nc3ccccc3s2)n1Cc1ccccc1)N(C)C (stereo unspecified)	1.7	-4	48	-1.4	61*
COc1cc(N2CCCC2)c(OC)cc1/C=c1/sc2nc3ccccc3n2c1=O	1.5	6	9	-0.73	54*
Cc1onc(-c2ccccc2)c1C(=O)Nc1nc(-c2cc(F)ccc2F)cs1	0.7	-5	18	-1.5	54*
CC1(C)CC(=O)C2=C(C1)Nc1ccccc1N=C2	1.5	-4	42	1.8	58*
CCOC(=O)N1CCN(C(=O)c2ccccc2CCc2ccccc2)CC1	1.1	1	-6	1	-3
CCC(C)NC(=O)c1cc(-c2ccc(OC)cc2)on1 (stereo unspecified)	1.4	-10	60*	1.1	43
CN(C)c1ccc(C(=O)OCC(=O)c2cccs2)cc1	1.2	3	7	2.3	52*
CCC(C)c1ccc2oc(-c3ccc(NC(=O)c4ncn[nH]4)cc3)nc2c1 (stereo unspecified)	1.2	-1	-9	2.6	8
O=C(Nc1cnc2ccccc2c1)c1ccncc1	1.1	-1	74*	0.23	30
O=C(Cc1ccccc1F)Nc1nc(-c2cccs2)cs1	1.6	4	10	0.09	46
SMILES	MT1-MMP txn act	MMP13 inh	RORA act	WNV protease inh	SF-1 act
Cc1cc(C(=O)Nc2ccccn2)cs1	0.7	0	56*	0.33	62*
CCSc1nnc(NC(=O)c2cccs2)s1	1.3	-3	50*	1.1	43
CC(C)N(C(=O)C(=O)c1cccn1-c1ccccc1C#N)C(C)C	1.3	.	.	.	.
CC1CCCCN1C(=O)CSc1nnc(CSc2ncccn2)n1C (stereo unspecified)	1.2	.	.	.	.
C=CCn1c(C)cc(C(=O)CSc2nnc(NCc3ccccc3)s2)c1C	1.3	4	32	-0.68	59*
Cc1ccc(C(=O)Oc2oc(-c3ccco3)nc2C=Nc2ccc(Cl)cc2)cc1	1.4	.	.	.	.
Brc1ccc(-c2nc3ccccc3s2)s1	1.5	-11	48	-1.2	54*
O=C(OCC(F)(F)C(F)F)c1ccccc1C(=O)Oc1ccc(F)cc1F	1.1	6	9	-0.17	-3
CCCOc1ccc(-c2nc(=S)[nH][nH]2)cc1	1.3	.	.	.	.
Cn1c(O)c(C=Nc2ccc(Cc3ccncc3)cc2)c(=O)n(C)c1=O	1.1	1	-7	0.27	-2
CC(=O)Nc1ccc(C(=O)Nc2ccc3c(c2)OCO3)cc1	1.2	-7	29	-2.2	31
COc1ccccc1-c1nc(-c2ccncc2)no1	1	-2	58*	1.3	10
CCCSc1nnc(NC(=O)Nc2ccccc2)s1	1.1	-4	37	-0.79	53*
CC(C)(C)n1ncc2c(=O)n(CC(=O)c3ccc(Cl)cc3)cnc21	1.6	5	59*	0.72	87*
CN(C)c1cccc(C(=O)Nc2cccc(F)c2)c1	1.2	1	46	-0.04	58*
O=C(CSc1nnc(CNC(=O)c2ccccc2F)o1)c1ccccc1	.	0	-2	-0.74	17
CC(=O)Nc1ccc(-c2cn3ccsc3n2)cc1	0.9	0	40	0.02	33
COc1ccc(NC(=O)CSc2nc3c(c(=O)n2-c2ccc(C)cc2)SCC3)c(OC)c1	1.1	1	12	0.68	-13
COc1ccc2c(=O)c(-c3nc(C)cs3)coc2c1	0.4	-7	-33	-0.19	-20
CCC(C)c1ccc(NC(=O)C2CCCN(c3ncccn3)C2)cc1 (stereo unspecified)	1.3	-4	76*	0.45	72*
Cc1cc(C)cc(-n2cc3c(=O)n(C)c(=O)n(C)c3c2)c1	1	0	17	-1.1	1
CC(C)(C)NC(=O)c1ccccc1-c1nc(-c2ccccc2Cl)no1	1.3	-4	-6	-0.62	-6
O=C(NCc1ccccc1F)C1CCCN1C(=O)NCc1ccccc1 (stereo unspecified)	0.8	-3	-5	-0.66	-2
CCOc1ccc(N2Cc3ccccc3C2)cc1	1.2	-1	51*	-0.69	62*
O=C(CCN1C(=O)c2ccccc2C1=O)Nc1ccc(-c2nc3ccccc3o2)cc1	0.8	0	50*	1.1	53*
